Measurements reported in ChEMBL document CHEMBL1128473, “[(Biaryloxy)alkyl]isoxazoles: picornavirus inhibitors” (J Med Chem, 1995).
Values after ≈ are worked out from the molar mass of the structure shown.

How the values were obtained:
[1] = system: Human rhinovirus sp.; experiment: Concentration inhibiting 50% of the serotypes tested to 50% of the viral concentration of untreated controls following 72 hr of exposure; assay type: functional
Outline: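 Tissue culture infectious dose (TCID50) assay against a panel of 10 human rhinovirus serotypes. For each serotype, the viral concentration was compared with untreated controls after 72 h of compound exposure. MIC50 is the compound concentration at which half of the serotypes tested are reduced to 50% of the untreated-control viral concentration.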

[2] = Metabolic stability expressed as half life values was monitored in vitro liver microsomal assay.; assay type: ADME, Microsome; settings: liver microsomes

SMILES	MIC50 [1]	half-life [2]
Cc1cc(CCCOc2c(C)cc(-c3cccc(F)c3)cc2C)on1	0.32 µM (≈ 0.109 µg/mL)	
Cc1cc(CCCOc2c(C)cc(-c3ccc(C(F)(F)F)cc3)cc2C)on1	1.7 µM (≈ 0.662 µg/mL)	
Cc1cc(CCCOc2c(C)cc(-c3ccc(Cl)cc3)cc2C)on1	0.12 µM (≈ 0.0427 µg/mL)	
Cc1cc(CCCOc2c(C)cc(-c3cccc([N+](=O)[O-])c3)cc2C)on1	0.35 µM (≈ 0.128 µg/mL)	
Cc1cc(CCCOc2c(C)cc(-c3cccc(Cl)c3)cc2C)on1	0.27 µM (≈ 0.0961 µg/mL)	
COc1ccc(-c2cc(C)c(OCCCc3cc(C)no3)c(C)c2)cc1	0.28 µM (≈ 0.0984 µg/mL)	
Cc1cccc(-c2cc(C)c(OCCCc3cc(C)no3)c(C)c2)c1	0.23 µM (≈ 0.0772 µg/mL)	> 3.33 h
Cc1cc(CCCOc2c(C)cc(-c3ccc(N(C)C)cc3)cc2C)on1	0.66 µM (≈ 0.241 µg/mL)	
Cc1cc(CCCOc2c(C)cc(-c3ccccc3)cc2C)on1	0.16 µM (≈ 0.0514 µg/mL)	> 3.33 h
Cc1cc(CCCOc2c(C)cc(-c3ccc(O)cc3)cc2C)on1	0.77 µM (≈ 0.26 µg/mL)	
